In test [1] the test system is KB. In words: Cytotoxicity against human KB cells after 72 hrs by sulforhodamine B and MTT assay. The format is functional, cell-based. The method, boiled down: (§1)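 Log-phase cells were plated overnight and exposed for 72 h to a 5-concentration gradient, in triplicate wells. SRB arm: 10% cold TCA fixation for 1 h at 4 °C, 4 mg/ml SRB in 1% acetic acid for 15 min, dye dissolved in 10 mM Tris-HCl, read at 520 nm. MTT arm: 5 mg/mL MTT for 4 h at 37 °C, SDS-isobutanol-HCl solubilisation for 12–20 h, read at 570 nm. IC50 by Logit method from at least 3 independent tests.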

Test [2] addresses DNA topoisomerase 2-alpha (Homo sapiens) (UniProt P11388). In words: Inhibition of human topoisomerase 2-mediated decatenation of kinetoplast DNA at 100 uM after 15 mins by agarose gel electrophoresis. A digest of the protocol: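 ATP-dependent kDNA decatenation by 1 unit Topo II in 50 mM Tris-HCl pH 7.7, 50 mM KCl, 5 mM MgCl2, 1 mM ATP, 0.5 mM DTT, 0.5 mM EDTA and BSA, run for 15 min at 37 °C. Stopped with 10% SDS, then run on 1% agarose in TAE at 4 V/cm for 1 h and stained with ethidium bromide.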

A further test relates to HCT-116. In words: Cytotoxicity against human HCT116 cells after 72 hrs by sulforhodamine B and MTT assay. Format: functional, cell-based. The following applies: HCT-116, 72 h. The method, boiled down:
as §1
In general terms: Tetrazolium dyes change colour on reduction, which living cells bring about.

A further test relates to MCF7. Description: Cytotoxicity against human MCF7 cells after 72 hrs by sulforhodamine B and MTT assay. Format: functional, cell-based. Particulars: MCF7, 72 h. A digest of the protocol:
as §1

Test [3] concerns KB. In words: Resistance index, ratio of IC50 for vincristine-selected multi drug-resistant human KB cells to IC50 for human KB cells. The format is functional. The method, boiled down: (§2)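 Resistance factor is the IC50 in the resistant line divided by the IC50 in the parental line. Both IC50s come from 72 h SRB/MTT growth-inhibition assays, derived by the Logit method from at least 3 independent tests.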

The subject of test [4] is KB. Description: Cytotoxicity against vincristine-selected multi drug-resistant human KB cells after 72 hrs by sulforhodamine B and MTT assay. The format is functional, cell-based. The method, boiled down: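 Log-phase cells were seeded, preincubated (overnight for SRB, 24 h for MTT), then given a five-concentration gradient in triplicate wells for 72 h. For MTT, reagent was added for 4 h at 37 °C, solubilized in SDS-isobutanol-HCl for 12-20 h, and read at 570 nm. IC50 was derived by the Logit method from at least 3 independent tests.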

For another test, the system named is HL-60. Description: Induction of apoptosis in human HL60 cells assessed as DNA fragmentation at 10 uM after 36 hrs by gel electrophoresis. Format: functional, cell-based. The method, boiled down: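 HL-60 cells were seeded and exposed to compound for 36 h. Harvested cells were lysed with an equal volume of 1.2% SDS, and the fragmented DNA was extracted and resolved by gel electrophoresis.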

In the next test the test system is K562. Description: Resistance index, ratio of IC50 for adriamycin-selected multi drug-resistant human K562 cells to IC50 for human K562 cells. Format: functional. The method, boiled down: as §2

Molecules are shown by their SMILES. The source made the active and inactive calls. No cut-off for these calls is given here.

What is called IC50 is the concentration that inhibits the measured activity by half. Lower therefore signals inhibition by little substance.

DNA topoisomerase 2-alpha (Homo sapiens), sequence (P11388 whole entry): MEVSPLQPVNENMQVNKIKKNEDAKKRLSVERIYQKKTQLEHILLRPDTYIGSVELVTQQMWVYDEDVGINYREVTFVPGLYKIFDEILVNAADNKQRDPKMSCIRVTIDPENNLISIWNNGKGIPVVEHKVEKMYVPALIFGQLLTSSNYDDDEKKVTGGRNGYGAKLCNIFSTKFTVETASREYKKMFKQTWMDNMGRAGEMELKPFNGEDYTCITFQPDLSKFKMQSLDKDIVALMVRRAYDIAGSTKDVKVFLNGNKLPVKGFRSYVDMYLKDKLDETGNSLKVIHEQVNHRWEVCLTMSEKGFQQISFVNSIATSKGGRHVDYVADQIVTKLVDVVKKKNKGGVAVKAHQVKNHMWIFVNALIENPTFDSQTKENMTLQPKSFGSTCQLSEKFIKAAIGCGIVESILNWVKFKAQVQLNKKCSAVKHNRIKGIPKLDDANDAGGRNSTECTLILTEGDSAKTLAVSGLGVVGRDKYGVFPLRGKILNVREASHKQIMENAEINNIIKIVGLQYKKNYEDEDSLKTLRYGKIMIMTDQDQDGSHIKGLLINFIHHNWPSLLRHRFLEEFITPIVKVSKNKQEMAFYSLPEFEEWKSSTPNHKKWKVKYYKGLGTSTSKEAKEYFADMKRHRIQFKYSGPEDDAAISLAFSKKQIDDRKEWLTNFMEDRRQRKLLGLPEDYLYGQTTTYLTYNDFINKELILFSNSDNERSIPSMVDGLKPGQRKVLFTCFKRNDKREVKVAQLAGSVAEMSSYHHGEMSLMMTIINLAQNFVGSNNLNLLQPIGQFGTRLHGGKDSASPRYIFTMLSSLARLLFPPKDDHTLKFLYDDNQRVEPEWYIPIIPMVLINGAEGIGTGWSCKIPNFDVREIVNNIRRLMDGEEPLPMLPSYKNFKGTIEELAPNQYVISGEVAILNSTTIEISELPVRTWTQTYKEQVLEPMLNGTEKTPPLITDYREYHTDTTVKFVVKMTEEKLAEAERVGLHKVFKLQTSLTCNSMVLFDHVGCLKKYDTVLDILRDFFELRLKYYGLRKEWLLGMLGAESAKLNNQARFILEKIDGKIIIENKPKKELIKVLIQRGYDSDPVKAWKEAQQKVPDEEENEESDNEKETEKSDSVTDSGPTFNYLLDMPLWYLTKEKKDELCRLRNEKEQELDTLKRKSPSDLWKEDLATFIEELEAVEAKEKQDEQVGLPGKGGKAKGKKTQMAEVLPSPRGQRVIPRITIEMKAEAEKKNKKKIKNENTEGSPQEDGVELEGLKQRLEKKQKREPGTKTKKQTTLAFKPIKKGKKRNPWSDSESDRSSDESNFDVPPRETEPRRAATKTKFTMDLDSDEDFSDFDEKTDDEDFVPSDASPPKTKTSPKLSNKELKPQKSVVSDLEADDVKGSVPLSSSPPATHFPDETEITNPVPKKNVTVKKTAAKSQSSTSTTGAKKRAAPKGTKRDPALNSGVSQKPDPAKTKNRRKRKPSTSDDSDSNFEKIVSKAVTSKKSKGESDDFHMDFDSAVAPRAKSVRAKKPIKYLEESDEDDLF

With `COc1cc2c(O[C@@H]3O[C@H](CO)[C@@H](O)[C@H](O)[C@H]3O)c3c(c(-c4ccc5c(c4)OCO5)c2cc1OC)C(=O)OC3`, the values for the half-inhibitory concentration (IC50) in the test on KB [1], in the test on HCT-116 and in the test with MCF7 were more than 10000 nM, 9670 nM and 2440 nM, respectively. For the same molecule, the inhibition result in test [2] was “inactive”.
Consider `CC[C@]1(O)C[C@H]2CN(CCc3c([nH]c4ccccc34)[C@@](C(=O)OC)(c3cc4c(cc3OC)N(C=O)[C@H]3[C@@](O)(C(=O)OC)[C@H](OC(C)=O)[C@]5(CC)C=CCN6CC[C@]43[C@@H]65)C2)C1` [VINCRISTINE], for which, in the test with KB [3], the “Ratio IC50” value was 536.7. Further, the IC50 in the test with KB [4] came out at 1610 nM; in the test with KB [1], 3 nM.
As for `COc1cc2c(O[C@@H]3O[C@@H]4COC(C)(C)O[C@H]4[C@H](O)[C@H]3O)c3c(c(-c4ccc5c(c4)OCO5)c2cc1OC)C(=O)OC3`, the IC50 was 10 nM in the test on KB [1], 43 nM with HCT-116 and 53 nM in the test on MCF7. In test [2], the inhibition entry is “Active”.
For `COc1cc2c(O[C@@H]3OC[C@H](O)[C@H](O)[C@H]3O)c3c(c(-c4ccc5c(c4)OCO5)c2cc1OC)C(=O)OC3` [ACUTISSIMALIGNAN A], in that order: 6880 nM, more than 10000 nM, more than 10000 nM and “inactive”.
On to `COc1cc2c(O[C@@H]3O[C@H](CO)[C@H](O)[C@H](O)[C@H]3O)c3c(c(-c4ccc5c(c4)OCO5)c2cc1OC)C(=O)OC3`, for which the IC50 in the test with KB [1] was 4890 nM; in the test on HCT-116, more than 10000 nM; in the test on MCF7 it was 4110 nM. Also, the inhibition entry in test [2] is “inactive”.
For `COC[C@H]1O[C@@H](Oc2c3c(c(-c4ccc5c(c4)OCO5)c4cc(OC)c(OC)cc24)C(=O)OC3)[C@H](O)[C@@H](O)[C@H]1O`, the IC50 in the test with KB [1] was 4100 nM; in the test with HCT-116, more than 10000 nM; with MCF7, more than 10000 nM. The inhibition result in test [2] was “inactive”.
For `COc1cc2c(O[C@@H]3O[C@H](COCc4ccccc4)[C@@H](O)[C@H](O)[C@H]3O)c3c(c(-c4ccc5c(c4)OCO5)c2cc1OC)C(=O)OC3`, the IC50 with KB [1] was 15 nM; in the test with HCT-116 it was 36 nM; in the test on MCF7, 28 nM. Besides, the inhibition entry in test [2] is “Active”.
Turning to `COc1cc2c(O[C@H]3O[C@@H](C)[C@@H](OC(C)=O)[C@@H](O)[C@@H]3O)c3c(c(-c4ccc5c(c4)OCO5)c2cc1OC)C(=O)OC3` [4'-O-ACETYLPATENTIFLORIN B], the IC50 turned out to be 140 nM in the test on KB [1], 270 nM in the test on HCT-116 and 110 nM with MCF7. The inhibition entry in test [2] is “Active”.
Turning to `COc1cc2c(O[C@H]3O[C@@H](C)[C@@H](O)[C@@H](O)[C@@H]3O)c3c(c(-c4ccc5c(c4)OCO5)c2cc1OC)C(=O)OC3` [PATENTIFLORIN B], the IC50 in the test with KB [1] is more than 10000 nM; with HCT-116, more than 10000 nM; in the test with MCF7, 1420 nM. Moreover, the result in the test on HL-60 was Active. Further, the inhibition result in test [2] is “inactive”.
In the case of `COc1cccc2c1C(=O)c1c(O)c3c(c(O)c1C2=O)C[C@@](O)(C(=O)CO)C[C@@H]3O[C@H]1C[C@H](N)[C@H](O)[C@H](C)O1` [DOXORUBICIN], the “Ratio IC50” value in the test on K562 is reported as 132.2.
As for `COc1cc2c(O[C@@H]3O[C@@H]4CO[C@@H](C(C)C)O[C@H]4[C@H](O)[C@H]3O)c3c(c(-c4ccc5c(c4)OCO5)c2cc1OC)C(=O)OC3`, the 50% inhibitory concentration (IC50) with KB [1] is 0.6 nM; in the test with HCT-116, 16 nM; with MCF7 it was 0.2 nM. The inhibition entry in test [2] was “Active”.
With `COC[C@H]1O[C@@H](Oc2c3c(c(-c4ccc5c(c4)OCO5)c4cc(OC)c(OC)cc24)C(=O)OC3)[C@H](O)[C@@H](O)[C@@H]1O`, the IC50 in the test with KB [1] was 4500 nM; in the test with HCT-116 it was more than 10000 nM; with MCF7, more than 10000 nM. Moreover, in test [2], the inhibition entry is “inactive”.

Source of the values: ChEMBL document CHEMBL1926616, “Design, synthesis and biological evaluation of novel glycosylated diphyllin derivatives as topoisomerase II inhibitors” (Eur J Med Chem, 2012).
